According to article PMC4298701 (Diabetes, 2007):

Experiments:
sphingomyelinase = target: T1, sphingomyelinase (Homo sapiens, UniProt P17405); experiment: Sphingomyelinase inhibition; assay type: biochemical; conditions: at a concentration <1 μmol/l
T1 sequence (P17405 47-631): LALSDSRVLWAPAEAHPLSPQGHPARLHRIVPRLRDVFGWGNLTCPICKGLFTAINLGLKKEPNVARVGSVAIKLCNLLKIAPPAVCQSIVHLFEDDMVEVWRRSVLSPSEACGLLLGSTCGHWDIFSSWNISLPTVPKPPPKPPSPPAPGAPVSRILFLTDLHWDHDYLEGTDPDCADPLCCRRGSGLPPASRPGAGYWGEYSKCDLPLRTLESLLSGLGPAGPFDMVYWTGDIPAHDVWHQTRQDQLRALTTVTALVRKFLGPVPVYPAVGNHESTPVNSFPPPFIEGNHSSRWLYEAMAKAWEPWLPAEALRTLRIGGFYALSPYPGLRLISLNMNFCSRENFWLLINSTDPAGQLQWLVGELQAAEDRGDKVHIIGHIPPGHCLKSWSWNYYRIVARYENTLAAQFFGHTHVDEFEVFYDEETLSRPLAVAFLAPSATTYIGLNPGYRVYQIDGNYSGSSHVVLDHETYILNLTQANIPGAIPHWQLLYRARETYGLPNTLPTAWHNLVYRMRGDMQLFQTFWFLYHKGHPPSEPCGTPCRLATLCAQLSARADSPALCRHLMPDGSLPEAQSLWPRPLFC

acid α-glucosidase = acid α-glucosidase (Homo sapiens, UniProt P10253); experiment: Acid α-glucosidase inhibition; assay type: biochemical; conditions: at a concentration <1 μmol/l
[1] = tested on: endoplasmic reticulum–trimming α-glucosidases; experiment: ER-trimming α-glucosidases inhibition; assay type: biochemical; conditions: at a concentration <1 μmol/l
[2] = target: debranching enzyme (α-1, 6-glucosidase) (Homo sapiens, UniProt P35573); experiment: Debranching enzyme, erythrocyte preparation; assay type: biochemical; conditions: at a concentration <1 μmol/l; data not shown
glycogen synthase = experiment: Glycogen synthase inhibition; assay type: biochemical; conditions: at a concentration <1 μmol/l; data not shown
sucrase = sucrase (Rattus norvegicus, UniProt P23739); experiment: Sucrase, homogenates of freshly isolated rat intestine; assay type: biochemical; conditions: read-out: IC50 sucrase; rat intestine homogenate
maltase = experiment: Maltase, homogenates of freshly isolated rat intestine; assay type: biochemical; conditions: read-out: IC50 maltase; rat intestine homogenate
3T3-L1 adipocytes [3] = experiment: Sphingolipid content of 3T3-L1 adipocytes; assay type: cell-based; conditions: TNF-α 0.6 nmol/l + AMP-DNM 10 μmol/l, 24 h, mean ± SE
3T3-L1 adipocytes [4] = experiment: Insulin signaling in TNF-α-treated 3T3-L1 adipocytes; assay type: cell-based; conditions: 10 μmol/l AMP-DNM, TNF-α 0.6 nmol/l, 24 h
3T3-L1 adipocytes [5] = experiment: Cell surface expression of GM3; assay type: cell-based; conditions: 10 μmol/l AMP-DNM, TNF-α 0.6 nmol/l, 24 h
Outline: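 Fully differentiated 3T3-L1 adipocytes were serum-deprived in DMEM plus 1% BSA and treated for 24 h with vehicle, test compound (10 μmol/l) and/or TNF-α (0.6 nmol/l). Basal cells (no insulin) were stained with monoclonal anti-GM3 and FITC- or Alexa 488-conjugated secondary antibody, then read by flow cytometry as % viable cells GM3-positive. Means ± SE of four independent experiments.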

[6] = Plasma levels of AMP-DNM in mice; assay type: in vivo
Outline: (§1)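 Plasma test compound was measured by HPLC followed by mass spectrometry, with blood taken by tail vein, retro-orbital or cardiac puncture. Half-life was determined in mice and rats. For plasma concentration, six-week-old C57Bl/6J mice (n = 4) were dosed at 25 mg·kg−1·day−1 for 14 days and sampled during treatment; mean ± SE.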

[7] = Plasma levels of AMP-DNM in rats; assay type: in vivo
Outline: as §1

[8] = Plasma levels, accumulation and metabolism after administration to rodents; assay type: in vivo
[9] = In vitro incubation with microsomes; assay type: in vitro ADME; conditions: 4 h; not shown
rodents = experiment: Tolerability in rodents; assay type: in vivo; conditions: up to 100 mg · kg−1 · day−1 for 2 months
C57Bl/6J mice = experiment: Ceramide and glycosphingolipids in liver and muscle of normal C57Bl/6J mice; assay type: in vivo
ob/ob mice [10] = experiment: Ceramide and glucosylceramide in liver and muscle of ob/ob mice; assay type: in vivo
ob/ob mice [11] = experiment: Hyperinsulinemic-euglycemic clamp in ob/ob mice; assay type: in vivo; conditions: 25 mg · kg body wt−1 · day−1, clamp
ob/ob mice [12] = experiment: Glucose homeostasis, A1C and liver lipids/glycogen in ob/ob mice; assay type: in vivo
Outline: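 ob/ob mice (C57Bl/6J background) were fed diet containing test compound at 25 mg·kg−1·day−1, with wild-type mice as reference; A1C was measured after 9 weeks. For oral glucose tolerance, animals were fasted >6 h and gavaged with glucose (1 or 2 g/kg). […] Means ± SE; two-tailed Student's t test.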

ZDF rats [13] = experiment: Ceramide and glycosphingolipid levels in liver of ZDF rats; assay type: in vivo; conditions: mean ± SD
ZDF rats [14] = experiment: A1C in ZDF rats; assay type: in vivo
[15] = tested on: C57Bl/6J mice fed a high-fat diet; experiment: Glucose homeostasis in high-fat diet-induced glucose-intolerant C57Bl/6J mice; assay type: in vivo; conditions: high-fat diet C57Bl/6J mice, 2 weeks, ± SD
Outline: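 C57Bl/6J mice were made glucose-intolerant by 4 weeks on a high-fat diet (16.4% protein, 25.5% carbohydrate, 58.0% fat). They then received test compound by daily oral gavage at 0, 5 or 25 mg·kg−1·day−1 for 2 weeks, n = 8 per group. Fasted blood glucose was measured; means ± SD.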

[16] = with insulin (100 nmol/l, 5 min)
[17] = oral administration of 25 mg/kg body wt
[18] = C57Bl/6J mice, 25 mg · kg−1 · day−1, 14 days
[19] = normal C57Bl/6J mice, 25 mg AMP-DNM/kg, 2 weeks, mean ± SD
[20] = 25 mg AMP-DNM/kg, 2 weeks, mean ± SD
[21] = ob/ob mice, 25 mg · kg body wt−1 · day−1

debranching enzyme (α-1, 6-glucosidase), sequence (P35573 whole entry): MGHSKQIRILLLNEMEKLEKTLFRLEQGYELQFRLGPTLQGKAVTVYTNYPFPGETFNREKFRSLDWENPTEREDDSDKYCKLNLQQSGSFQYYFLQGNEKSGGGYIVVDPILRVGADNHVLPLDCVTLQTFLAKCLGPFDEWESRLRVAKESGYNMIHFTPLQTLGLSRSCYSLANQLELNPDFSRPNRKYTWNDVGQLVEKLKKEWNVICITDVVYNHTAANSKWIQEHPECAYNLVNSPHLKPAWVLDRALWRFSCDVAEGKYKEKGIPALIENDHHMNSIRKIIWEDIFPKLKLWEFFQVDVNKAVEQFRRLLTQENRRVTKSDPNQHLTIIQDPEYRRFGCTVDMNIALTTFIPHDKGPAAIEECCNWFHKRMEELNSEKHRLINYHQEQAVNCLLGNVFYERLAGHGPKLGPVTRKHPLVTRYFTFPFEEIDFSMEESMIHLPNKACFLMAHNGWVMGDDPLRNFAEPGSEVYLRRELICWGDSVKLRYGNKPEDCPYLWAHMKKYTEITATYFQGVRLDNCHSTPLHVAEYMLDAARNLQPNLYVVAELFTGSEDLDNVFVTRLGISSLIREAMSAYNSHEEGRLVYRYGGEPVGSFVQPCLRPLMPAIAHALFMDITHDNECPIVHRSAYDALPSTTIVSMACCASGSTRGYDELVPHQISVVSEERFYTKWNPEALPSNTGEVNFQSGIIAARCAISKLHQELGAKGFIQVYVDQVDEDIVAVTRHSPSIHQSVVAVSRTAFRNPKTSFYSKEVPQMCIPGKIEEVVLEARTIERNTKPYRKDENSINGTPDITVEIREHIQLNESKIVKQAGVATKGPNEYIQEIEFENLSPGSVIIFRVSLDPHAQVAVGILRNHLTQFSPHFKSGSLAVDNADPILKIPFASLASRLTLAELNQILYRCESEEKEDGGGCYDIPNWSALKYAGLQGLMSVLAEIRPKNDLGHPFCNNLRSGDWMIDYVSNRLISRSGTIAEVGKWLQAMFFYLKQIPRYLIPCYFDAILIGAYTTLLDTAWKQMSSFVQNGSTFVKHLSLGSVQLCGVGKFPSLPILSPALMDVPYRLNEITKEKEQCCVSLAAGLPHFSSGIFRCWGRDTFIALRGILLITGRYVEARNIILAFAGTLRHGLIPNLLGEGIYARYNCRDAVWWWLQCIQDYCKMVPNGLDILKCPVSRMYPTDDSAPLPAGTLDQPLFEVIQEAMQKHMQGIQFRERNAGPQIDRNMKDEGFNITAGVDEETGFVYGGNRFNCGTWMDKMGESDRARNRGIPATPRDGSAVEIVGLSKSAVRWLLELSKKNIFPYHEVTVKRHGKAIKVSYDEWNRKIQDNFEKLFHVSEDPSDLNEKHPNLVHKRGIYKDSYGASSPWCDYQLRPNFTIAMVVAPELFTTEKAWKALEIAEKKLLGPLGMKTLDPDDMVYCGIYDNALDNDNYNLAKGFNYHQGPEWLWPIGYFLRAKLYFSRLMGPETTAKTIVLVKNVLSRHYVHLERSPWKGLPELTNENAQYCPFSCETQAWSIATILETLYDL
sucrase, sequence (P23739 1014-1841 limits assumed): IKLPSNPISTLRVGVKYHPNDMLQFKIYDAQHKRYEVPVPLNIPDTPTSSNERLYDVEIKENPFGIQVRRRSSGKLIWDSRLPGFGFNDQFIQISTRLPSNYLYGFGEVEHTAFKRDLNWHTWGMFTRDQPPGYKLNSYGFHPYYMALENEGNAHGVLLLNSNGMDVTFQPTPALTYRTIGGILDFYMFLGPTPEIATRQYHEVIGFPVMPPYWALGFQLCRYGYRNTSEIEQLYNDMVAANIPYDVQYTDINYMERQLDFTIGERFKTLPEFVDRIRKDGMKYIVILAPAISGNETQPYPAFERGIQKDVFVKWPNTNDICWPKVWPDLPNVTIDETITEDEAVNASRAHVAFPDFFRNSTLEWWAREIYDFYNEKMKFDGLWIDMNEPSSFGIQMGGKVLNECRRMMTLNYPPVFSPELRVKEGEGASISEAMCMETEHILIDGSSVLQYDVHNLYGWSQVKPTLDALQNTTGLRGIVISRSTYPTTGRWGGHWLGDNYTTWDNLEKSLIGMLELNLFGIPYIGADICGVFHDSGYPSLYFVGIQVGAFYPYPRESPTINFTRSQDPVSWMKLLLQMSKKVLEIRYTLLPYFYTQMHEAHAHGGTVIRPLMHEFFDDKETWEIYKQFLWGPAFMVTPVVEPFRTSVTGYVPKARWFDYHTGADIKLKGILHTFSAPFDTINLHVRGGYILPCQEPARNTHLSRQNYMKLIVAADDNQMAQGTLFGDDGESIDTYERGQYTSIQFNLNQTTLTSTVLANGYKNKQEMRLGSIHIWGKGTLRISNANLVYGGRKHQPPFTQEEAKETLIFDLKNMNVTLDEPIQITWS
sucrase, sequence (P23739 1-1013 partner limits assumed): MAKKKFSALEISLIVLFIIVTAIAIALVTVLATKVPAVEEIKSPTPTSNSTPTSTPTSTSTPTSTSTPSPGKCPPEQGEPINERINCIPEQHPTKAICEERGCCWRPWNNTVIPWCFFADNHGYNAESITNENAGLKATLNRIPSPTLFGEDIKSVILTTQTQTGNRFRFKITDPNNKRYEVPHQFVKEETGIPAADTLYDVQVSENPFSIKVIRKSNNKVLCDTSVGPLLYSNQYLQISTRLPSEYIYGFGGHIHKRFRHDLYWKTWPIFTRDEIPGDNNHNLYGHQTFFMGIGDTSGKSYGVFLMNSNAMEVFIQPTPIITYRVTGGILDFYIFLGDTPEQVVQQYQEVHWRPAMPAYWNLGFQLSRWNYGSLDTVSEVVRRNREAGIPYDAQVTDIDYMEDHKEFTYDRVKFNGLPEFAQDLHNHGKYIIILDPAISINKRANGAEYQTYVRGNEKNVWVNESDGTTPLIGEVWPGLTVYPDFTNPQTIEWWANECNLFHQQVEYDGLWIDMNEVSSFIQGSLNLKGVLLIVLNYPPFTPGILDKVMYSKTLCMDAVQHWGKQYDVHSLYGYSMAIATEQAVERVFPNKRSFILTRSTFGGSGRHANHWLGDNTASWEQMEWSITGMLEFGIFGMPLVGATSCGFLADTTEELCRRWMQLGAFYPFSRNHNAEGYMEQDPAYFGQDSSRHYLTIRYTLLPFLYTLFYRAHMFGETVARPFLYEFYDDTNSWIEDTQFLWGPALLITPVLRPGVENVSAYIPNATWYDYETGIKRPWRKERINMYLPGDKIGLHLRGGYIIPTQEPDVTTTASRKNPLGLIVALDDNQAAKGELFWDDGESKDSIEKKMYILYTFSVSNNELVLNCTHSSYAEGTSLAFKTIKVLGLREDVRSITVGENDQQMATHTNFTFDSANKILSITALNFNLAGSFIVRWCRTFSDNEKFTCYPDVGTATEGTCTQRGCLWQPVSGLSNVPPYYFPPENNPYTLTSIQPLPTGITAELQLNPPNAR

SMILES: OC[C@@H]1[C@@H](O)[C@H](O)[C@@H](O)CN1CCCCCOCC12CC3CC(CC(C3)C1)C2 [AMP-DNM, N-(5′-adamantane-1′-yl-methoxy)-pentyl-1-deoxynojirimycin]
- inhibition of sphingomyelinase activity (sphingomyelinase): no significant inhibition
- inhibition of acid α-glucosidase activity (acid α-glucosidase): no significant inhibition
- inhibition of endoplasmic reticulum–trimming α-glucosidases [1]: no significant inhibition
- effect on cytosolic debranching enzyme [2]: unaffected
- effect on glycogen synthase (glycogen synthase): unaffected
- IC50 (sucrase): 4.5 µM
- IC50 (maltase): 18 µM
- Ceramide (3T3-L1 adipocytes [3]; [16]): 1,241 ± 99 pmol/well
- GM3 (3T3-L1 adipocytes [3]; [16]): 1,988 ± 169 pmol/well
- Ceramide (3T3-L1 adipocytes [3]; without insulin): 1,241 ± 88 pmol/well
- GM2 (3T3-L1 adipocytes [3]; without insulin): 267 ± 18 pmol/well
- GM3 (3T3-L1 adipocytes [3]; without insulin): 2,205 ± 138 pmol/well
- TNF-α-impaired insulin receptor autophosphorylation, IRS-1 tyrosine phosphorylation and Ser-473 phosphorylation of Akt (3T3-L1 adipocytes [4]): significantly ameliorated
- TNF-α-increased cell surface levels of GM3 gangliosides (3T3-L1 adipocytes [5]): blocked
- plasma concentration of AMP-DNM ([6]; C57Bl/6J mice, 25 mg · kg body wt−1 · day−1 for 14 days, mean ± SE): 108 ± 6 nM
- plasma half-life ([6]; mice): ~ 3.1 h
- plasma half-life [7]: ~4.2 h
- accumulation with daily exposure ([8]; daily exposure over 28 days): does not accumulate
- in vivo metabolism (mass spectrometric analysis of urine and plasma) ([8]; in vivo): No significant in vivo metabolism
- maximal plasma concentration [8, 17]: 5 µmol/L
- time of maximal plasma concentration [8, 17]: 30 min
- recovered after in vitro incubation with microsomes [9]: More than 90%
- overt toxicity (rodents): did not result in any overt toxicity
- reduction of ganglioside GM3 in liver (C57Bl/6J mice; [18]): 28 ± 6%
- reduction of liver glucosylceramide (C57Bl/6J mice; [18]): 41 ± 5%
- Cer, liver (C57Bl/6J mice; [19]): 10.31 ± 0.96 nmol/mg protein
- Cer, muscle (C57Bl/6J mice; [19]): 1.47 ± 0.22 nmol/mg protein
- GlcCer, liver (C57Bl/6J mice; [19]): 1.24 ± 0.09 nmol/mg protein
- GlcCer, muscle (C57Bl/6J mice; [19]): 0.89 ± 0.22 nmol/mg protein
- Cer, liver (ob/ob mice [10]; [20]): 95.9 ± 11.6 nmol/mg protein
- Cer, muscle (ob/ob mice [10]; [20]): 1.29 ± 0.24 nmol/mg protein
- GlcCer, liver (ob/ob mice [10]; [20]): 2.24 ± 0.14 nmol/mg protein
- GlcCer, muscle (ob/ob mice [10]; [20]): 1.41 ± 0.16 nmol/mg protein
- decrease of glucosylceramide content of muscle (ob/ob mice [10]; 25 mg · kg−1 · day−1, two weeks): 45 ± 23%
- decrease in hepatic glucose production (Ra) (ob/ob mice [11]): ~ 26%
- increase in glucose disposal (Rd) (ob/ob mice [11]): ~ 29%
- whole-body insulin sensitivity (ob/ob mice [11]): marked improvement
- triglyceride concentration in liver (ob/ob mice [12]; AMP-DNM-fed ob/ob mice): 80 ± 11 nmol/mg liver
- blood glucose concentrations (ob/ob mice [12]; [21]): pronounced reduction
- effect on body weight or food intake (ob/ob mice [12]; [21]): no significant effect
- A1C concentration (ob/ob mice [12]; ob/ob mice, 25 mg · kg body wt−1 · day−1 for 9 weeks): 4.82 ± 0.85%
- AUC of blood glucose concentrations, oral glucose tolerance test (ob/ob mice [12]; ob/ob mice, 25 mg/kg for 8 days, glucose 1 g/kg body wt, ± SD): 13.21 ± 1.43 arbitrary units per minute
- Liver Ceramide (ZDF rats [13]; 5 mg · kg−1 · day−1, 10 weeks): 416 ± 24 nmol/g wet wt
- Liver GDA1 (ZDF rats [13]; 5 mg · kg−1 · day−1, 10 weeks): 15.5 ± 1.7 nmol/g wet wt
- Liver GM1 (ZDF rats [13]; 5 mg · kg−1 · day−1, 10 weeks): 11.4 ± 2.2 nmol/g wet wt
- Liver GM2 (ZDF rats [13]; 5 mg · kg−1 · day−1, 10 weeks): 5.9 ± 0.9 nmol/g wet wt
- Liver GM3 (ZDF rats [13]; 5 mg · kg−1 · day−1, 10 weeks): 21.3 ± 2.9 nmol/g wet wt
- Liver Glucosylceramide (ZDF rats [13]; 5 mg · kg−1 · day−1, 10 weeks): 53.4 ± 5.7 nmol/g wet wt
- Liver Ceramide (ZDF rats [13]; 25 mg · kg−1 · day−1, 10 weeks): 451 ± 37 nmol/g wet wt
- Liver GDA1 (ZDF rats [13]; 25 mg · kg−1 · day−1, 10 weeks): 7.9 ± 0.9 nmol/g wet wt
- Liver GM1 (ZDF rats [13]; 25 mg · kg−1 · day−1, 10 weeks): 5.6 ± 1.1 nmol/g wet wt
- Liver GM2 (ZDF rats [13]; 25 mg · kg−1 · day−1, 10 weeks): 4.8 ± 0.8 nmol/g wet wt
- Liver GM3 (ZDF rats [13]; 25 mg · kg−1 · day−1, 10 weeks): 17.3 ± 2.7 nmol/g wet wt
- Liver Glucosylceramide (ZDF rats [13]; 25 mg · kg−1 · day−1, 10 weeks): 47.4 ± 5.2 nmol/g wet wt
- A1C (ZDF rats [14]; 25 mg · kg−1 · day−1, 9 weeks): 6.31 ± 0.68%
- A1C (ZDF rats [14]; 60 mg · kg body wt−1 · day−1, 10 weeks, separate experiment): 5.4 ± 0.4%
- fasting blood glucose ([15]; 5 mg · kg−1 · day−1 oral gavage): 9.46 ± 0.26 mmol/L
- fasting blood glucose ([15]; 25 mg · kg−1 · day−1 oral gavage): 7.74 ± 0.40 mmol/L
